Results as given in ChEMBL document CHEMBL3243935, “Analgesic and tranquilizing activity of 5,8-disubstituted 2-aminomethyl-3,4-dihydronaphthalenes” (J Med Chem, 1978).
Active and inactive are the calls of the source.

Legend:
[1] = test system: Mus musculus; assay: Analgesic activity in Swiss CD mouse assessed as elevation of response latency at 100 mg/kg, ip measured 2 hrs post treatment by tail flick method relative to control; assay type: functional; settings: route intraperitoneal
Outline: (§1)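 Male mice, about 20 g, dosed ip in saline (solution or suspension). High-intensity heat was focused on the tail, and latency to a sudden tail flick was timed, with a 10-s cutoff. Tests ran at 0.5 and 2 h post-dose, with at least ten mice per dose. Percent control = mean latency ÷ mean control latency × 100; 200% was the lower bound of activity.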

[2] = test system: Mus musculus; assay: Analgesic activity in Swiss CD mouse at 100 mg/kg, ip measured 2 hrs post treatment by hot-plate method relative to control; assay type: functional; settings: route intraperitoneal
Outline: (§2)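 Male mice, about 20 g, dosed ip in saline. Each mouse was dropped into a glass cylinder on an aluminium plate held at 57 °C. Latency to the first flick of a hind foot was timed at 0.5 and 2 h post-dose, with a 10-s cutoff. At least ten mice per dose. Percent control = mean latency ÷ mean control latency × 100; 200% was the lower bound of activity.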

[3] = test system: Mus musculus; assay: Toxicity in Swiss CD mouse assessed as loss of righting reflex at 100 mg/kg, ip measured 0.5 hr post treatment; assay type: organism-based; set-up: dose 100 mg/kg, route intraperitoneal; settings: in vivo
Outline: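 Male Swiss CD mice (about 20 g) given compound ip in saline solution or suspension, usually 5 mL/kg, during hot-plate/tail-flick screening. At least ten mice per dose. Loss of righting reflex noted at 0.5 h after dosing.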

[4] = test system: Mus musculus; assay: Analgesic activity in Swiss CD mouse at 56 mg/kg, ip measured 0.5 hr post treatment by hot-plate method relative to control; assay type: functional; settings: route intraperitoneal; outline: as §2
[5] = test system: Canis familiaris; assay: Analgesic activity in dog assessed as increase in response threshold at 16 mg/kg, sc measured 0.5 to 2 hrs post treatment by radiant heat method relative to control; assay type: functional, organism-based; set-up: dose 16 mg/kg; settings: Canis lupus familiaris
Outline: (§3)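 Male mongrel dogs, 9-12 kg. The response threshold was the reflex fasciculation of the back muscles under radiant heat. Testing was at 0.5 and 2 h post-dose, with the end point expressed as percent of control latency.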

[6] = test system: Mus musculus; assay: Analgesic activity in Swiss CD mouse assessed as elevation of response latency at 56 mg/kg, ip measured 0.5 hr post treatment by tail flick method relative to control; assay type: functional; settings: route intraperitoneal; outline: as §1
[7] = test system: Mus musculus; assay: Analgesic activity in Swiss CD mouse at 56 mg/kg, ip measured 2 hrs post treatment by hot-plate method relative to control; assay type: functional; settings: route intraperitoneal; outline: as §2
[8] = test system: Mus musculus; assay: Analgesic activity in Swiss CD mouse assessed as elevation of response latency at 56 mg/kg, ip measured 2 hrs post treatment by tail flick method relative to control; assay type: functional; settings: route intraperitoneal; outline: as §1
[9] = test system: Mus musculus; assay: Analgesic activity in Swiss CD mouse assessed as elevation of response latency at 100 mg/kg, ip measured 0.5 hr post treatment by tail flick method relative to control; assay type: functional; settings: route intraperitoneal; outline: as §1
[10] = test system: Rattus norvegicus; assay: Neuroleptic activity in decarboxylase-inhibited Sprague-Dawley CD rat brain assessed as increase in DOPA accumulation at 0.056 mmol/kg relative to control; assay type: functional; set-up: scale not given: the % may be the effect or the level left
[11] = test system: Rattus norvegicus; assay: Neuroleptic activity in ip dosed Sprague-Dawley CD rat assessed as reversal of amphetamine-induced stereotypy compound administered 1hr prior challenge; assay type: functional
Outline: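 Rats dosed ip, then given amphetamine sulfate 5 mg/kg 1 h later. The ED50 is the dose that reverses the amphetamine-induced stereotypy.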

[12] = test system: Mus musculus; assay: Analgesic activity in Swiss CD mouse at 100 mg/kg, ip measured 0.5 hr post treatment by hot-plate method relative to control; assay type: functional; settings: route intraperitoneal; outline: as §2
[13] = test system: Mus musculus; assay: Analgesic activity in Swiss CD mouse at 100 mg/kg, ip bid for 4 days by hot-plate method relative to control in presence of naloxone; assay type: functional, organism-based; set-up: dose 100 mg/kg
[14] = test system: Mus musculus; assay: Analgesic activity in Swiss CD mouse at 100 mg/kg, ip bid for 4 days by tail flick method relative to control in presence of naloxone; assay type: functional, organism-based; set-up: dose 100 mg/kg
[15] = test system: Canis familiaris; assay: Analgesic activity in po dosed dog assessed as increase in response threshold by radiant heat method; assay type: functional; settings: Canis lupus familiaris; outline: as §3
[16] = test system: Rattus norvegicus; assay: Neuroleptic activity in decarboxylase-inhibited Sprague-Dawley CD rat brain assessed as increase in DOPA accumulation at 0.1 mmol/kg relative to control; assay type: functional; set-up: scale not given: the % may be the effect or the level left
[17] = test system: Mus musculus; assay: Analgesic activity in Swiss CD mouse at 100 mg/kg, ip bid for 4 days measured after 4 days by hot-plate method relative to control; assay type: functional, organism-based; set-up: dose 100 mg/kg
Outline: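 Tolerance test in male mice: 100 mg/kg ip bid for 4 days, with hot-plate latency measured against control. A parallel group received morphine sulfate 10 mg/kg ip bid.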

[18] = test system: Rattus norvegicus; assay: Analgesic activity in Sprague-Dawley CD rat at 32 mg/kg, ip measured 0.5 to 2 hrs post treatment by flinch-jump method relative to control; assay type: functional, organism-based; set-up: dose 32 mg/kg
Outline: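 Male rats, 200-300 g, dosed ip (saline solution or suspension). A single rising series of 1-s foot shocks was given just before and at 0.5 and 2 h after dosing. The minimum shock intensity (mA) evoking each behaviour was recorded. No response at the 2.2-mA level counted as activity. At least five rats per dose.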

[19] = test system: Mus musculus; assay: Analgesic activity in Swiss CD mouse at 100 mg/kg, ip bid for 4 days measured after naloxone challenge on day 4 by hot-plate method relative to control; assay type: functional, organism-based; set-up: dose 100 mg/kg
[20] = test system: Canis familiaris; assay: Analgesic activity in dog assessed as increase in response threshold at 3.2 mg/kg, sc measured 0.5 to 2 hrs post treatment by radiant heat method relative to control; assay type: functional, Canis lupus familiaris; settings: route subcutaneous
Outline: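 Male mongrel dogs (9-12 kg) received the agent sc in saline solution or suspension. The radiant heat stimulus end point was reflex fasciculation of the back muscles. Each animal was tested 0.5 and 2 h after dosing, and the end point was expressed as percent of control latency.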

[21] = test system: Rattus norvegicus; assay: Neuroleptic activity in decarboxylase-inhibited Sprague-Dawley CD rat brain assessed as increase in DOPA accumulation at 0.001 mmol/kg relative to control; assay type: functional; set-up: scale not given: the % may be the effect or the level left

Structure (SMILES) | Activity [1] [%] | Activity [2] [%] | Activity [9] [%] | ED50 [11] [mg/kg] | Activity [12] [%] | also measured
CCc1ccc2c(c1)C=C(CN1CCCC1)CC2.Cl | 198 | 130 |  |  |  | Activity [3]: Toxic
CCOC(=O)C1(c2ccccc2)CCN(C)CC1 [MEPERIDINE] |  |  |  |  |  | Activity [4]: 296%; Activity [5]: Active; Activity [6]: 194%; Activity [7]: 231%; Activity [8]: 160%
Br.COc1ccc(Cl)c2c1CCC(CN1CCOCC1)=C2 | 125 | 90 | 136 | > 32 | 95 | Activity [10]: 243%
Br.COc1ccc(Cl)c2c1CCC(CN1CCCC1)=C2 | 135 | 117 | 238 | 32 | 282 | Activity [13]: Active; Activity [14]: Active; ED50 [15]: 16.2 mg/kg; Activity [16]: 288%; Activity [17]: Active; Activity [18]: Active; Activity [19]: Active; Activity [20]: 50%
CCOC1(c2ccccc2)CCN(CC2=Cc3c(Cl)ccc(OC)c3CC2)CC1 | 157 | 156 | 196 |  | 262 | Activity [21]: 491%
